Assay results: ChEMBL document CHEMBL4431385, “Substituted tetracyclic indole core derivatives of HCV NS5A inhibitor MK-8742” (Bioorg Med Chem Lett, 2016)
Changes are numbered by the printed parent chain.

Tests used:
[1] = Clearance in Sprague-Dawley rat at 10 mg/kg, po or 2 mg/kg, iv; assay type: ADME, organism-based; conditions: in vivo
Outline: (§1)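 Male Sprague–Dawley rats got an IV dose of 2 mg/kg in 60% PEG200 and a PO dose of 10 mpk in 10% TWEEN. Reported values are PO AUC (µM h), PO Cmax (µM), T1/2 (h), clearance (ml/min/kg) and oral bioavailability F (%).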

[2] = tested on: Hepatitis C virus subtype 1a; assay: Selectivity ratio of EC90 for HCV GT1a NS5A L31V mutant to EC90 for HCV GT1a NS5A
[3] = tested on: T1, Nonstructural protein 5A (Hepatitis C virus), Q5L478 [Y93H]; assay: Inhibition of HCV GT1a NS5A Y93H mutant assessed as suppression of replicon RNA level by real-time PCR analysis; conditions: Hepatitis C virus subtype 1a
T1 sequence (whole entry): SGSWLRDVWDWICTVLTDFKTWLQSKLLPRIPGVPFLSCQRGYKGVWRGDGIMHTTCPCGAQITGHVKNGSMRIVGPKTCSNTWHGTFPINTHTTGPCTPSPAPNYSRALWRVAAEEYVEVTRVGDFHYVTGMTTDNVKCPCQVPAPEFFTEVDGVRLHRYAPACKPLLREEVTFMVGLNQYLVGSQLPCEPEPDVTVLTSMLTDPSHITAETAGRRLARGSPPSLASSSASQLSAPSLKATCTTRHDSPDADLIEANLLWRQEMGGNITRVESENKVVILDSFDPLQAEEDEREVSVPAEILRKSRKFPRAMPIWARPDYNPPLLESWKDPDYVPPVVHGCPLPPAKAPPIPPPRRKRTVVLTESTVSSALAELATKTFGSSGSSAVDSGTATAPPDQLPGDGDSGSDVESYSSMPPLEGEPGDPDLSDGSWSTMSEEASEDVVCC

[4] = Oral bioavailability in Sprague-Dawley rat at 10 mg/kg; assay type: ADME, organism-based; conditions: in vivo; outline: as §1
[5] = target: T2, Nonstructural protein 5A (Hepatitis C virus) (UniProt Q5L478); assay: Inhibition of HCV GT2b NS5A assessed as suppression of replicon RNA level by real-time PCR analysis; conditions: Hepatitis C virus subtype 2b
T2 sequence (whole entry): T1 sequence (whole entry) with H93Y
Outline: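 GT2b replicon, which carries the naturally occurring NS5A 31M resistance-associated variant; potency given as EC90 in nM.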

[6] = tested on: Nonstructural protein 5A (Hepatitis C virus), Q5L478 [UNDEFINED MUTATION]; assay: Inhibition of HCV GT1a NS5A L31V mutant assessed as suppression of replicon RNA level by real-time PCR analysis; conditions: Hepatitis C virus subtype 1a
[7] = tested on: Hepatitis C virus subtype 1a; assay: Selectivity ratio of EC90 for HCV GT1a NS5A Y93H mutant to EC90 for HCV GT1a NS5A
[8] = Cmax in Sprague-Dawley rat at 10 mg/kg, po; assay type: ADME, organism-based; design: dose 10 mg/kg, route oral; conditions: in vivo; outline: as §1
[9] = Selectivity ratio of EC90 for HCV GT2b NS5A to EC90 for HCV GT1a NS5A
[10] = target: T2, Nonstructural protein 5A (Hepatitis C virus); assay: Inhibition of HCV GT1a NS5A assessed as suppression of replicon RNA level by real-time PCR analysis; conditions: Hepatitis C virus subtype 1a
[11] = target: T2, Nonstructural protein 5A (Hepatitis C virus); assay: Inhibition of HCV GT3a NS5A assessed as suppression of replicon RNA level by real-time PCR analysis; conditions: Hepatitis C virus subtype 3a
[12] = Half life in Sprague-Dawley rat at 10 mg/kg, po or 2 mg/kg, iv; assay type: ADME, organism-based; conditions: in vivo; outline: as §1
[13] = AUC in Sprague-Dawley rat at 10 mg/kg, po; assay type: ADME, organism-based; conditions: in vivo; outline: as §1
[14] = target: T2, Nonstructural protein 5A (Hepatitis C virus); assay: Inhibition of HCV GT4a NS5A assessed as suppression of replicon RNA level by real-time PCR analysis; conditions: Hepatitis C virus subtype 4a
[15] = target: T2, Nonstructural protein 5A (Hepatitis C virus); assay: Inhibition of HCV GT2a NS5A assessed as suppression of replicon RNA level by real-time PCR analysis; conditions: Hepatitis C virus subtype 2a
[16] = Half life in Sprague-Dawley rat at 5 mg/kg, po or 2 mg/kg, iv; assay type: ADME, organism-based; conditions: in vivo
Outline: (§2)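 Male Sprague–Dawley rats got IV dosing at 2 mg/kg in 60% PEG200 and PO dosing at 5 mpk in either 0.5% MC or 10% TWEEN, depending on compound. The readouts are PO AUC (µM h), PO Cmax (µM), T1/2 (h), Cl (ml/min/kg) and F (%).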

[17] = target: T2, Nonstructural protein 5A (Hepatitis C virus); assay: Inhibition of HCV GT1b NS5A assessed as suppression of replicon RNA level by real-time PCR analysis; conditions: Hepatitis C virus subtype 1b
[18] = AUC in Sprague-Dawley rat at 5 mg/kg, po; assay type: ADME, organism-based; conditions: in vivo; outline: as §2
[19] = Oral bioavailability in Sprague-Dawley rat at 5 mg/kg; assay type: ADME, organism-based; conditions: in vivo; outline: as §2
[20] = Cmax in Sprague-Dawley rat at 5 mg/kg, po; assay type: ADME, organism-based; design: dose 5 mg/kg, route oral; conditions: in vivo; outline: as §2
[21] = Clearance in Sprague-Dawley rat at 5 mg/kg, po or 2 mg/kg, iv; assay type: ADME, organism-based; conditions: in vivo; outline: as §2

| Compound | EC90 [3] [nM] | EC90 [5] [nM] | EC90 [6] [nM] | EC90 [10] [nM] | EC90 [11] [nM] | EC90 [14] [nM] | EC90 [15] [nM] | EC90 [17] [nM] | other results |
| --- | --- | --- | --- | --- | --- | --- | --- | --- | --- |
| COC(=O)N[C@H](C(=O)N1CCC[C@H]1c1ncc(-c2cc(F)c3c(c2)OC(c2cc(Cl)cc(OC)c2)n2c-3cc3cc(-c4cnc([C@@H]5CCCN5C(=O)[C@@H](NC(=O)OC)C(C)C)[nH]4)ccc32)[nH]1)C(C)C (stereo partly drawn) | 3 | 0.7 | 0.1 | 0.01 | 0.1 |  |  |  | clearance [1]: 8 mL/min/kg; Selectivity ratio [2]: 10; bioavailability [4]: 3%; Selectivity ratio [7]: 300; Cmax [8]: 100 nM; Selectivity ratio [9]: 70; half-life [12]: 5.2 h; AUC [13]: 0.75 µM·h |
| COC(=O)N[C@H](C(=O)N1CCC[C@H]1c1ncc(-c2cc(F)c3c(c2)O[C@@H](c2ccccc2)n2c-3cc3cc(-c4cnc([C@@H]5CCCN5C(=O)[C@@H](NC(=O)OC)C(C)C)[nH]4)ccc32)[nH]1)C(C)C | 34 | 18 | 0.4 | 0.005 | 0.4 | 0.04 | 0.15 | 0.003 | half-life [16]: 3.6 h; AUC ([18]; Sprague-Dawley, read-out: AUC): 2.8 µM·h; bioavailability [19]: 33%; Cmax [20]: 330 nM; clearance [21]: 11 mL/min/kg |
| COC(=O)N[C@H](C(=O)N1CCC[C@H]1c1ncc(-c2ccc3c(c2)OCn2c-3c(C3CC3)c3cc(-c4cnc([C@@H]5CCCN5C(=O)[C@@H](NC(=O)OC)C(C)C)[nH]4)ccc32)[nH]1)C(C)C | 100 | 122 | 8 | 0.03 | 10 | 0.3 | 0.005 | 0.004 |  |
| COC(=O)N[C@H](C(=O)N1CCC[C@H]1c1ncc(-c2cc(F)c3c(c2)O[C@@H](c2ccccc2)n2c-3c(Cl)c3cc(-c4cnc([C@@H]5CCCN5C(=O)[C@@H](NC(=O)OC)C(C)C)[nH]4)ccc32)[nH]1)C(C)C | 51 | 42 | 0.4 | 0.02 | 2 | 0.04 | 0.03 | 0.006 |  |
| COC(=O)N[C@H](C(=O)N1CCC[C@H]1c1ncc(-c2ccc3c(c2)OCn2c-3cc3cc(-c4cnc([C@@H]5CCCN5C(=O)[C@@H](NC(=O)OC)C(C)C)[nH]4)cc(F)c32)[nH]1)C(C)C | 139 | > 100 | 3 | 0.1 | > 10 | 0.2 | 0.1 | 0.01 |  |
| COC(=O)N[C@H](C(=O)N1CCC[C@H]1c1ncc(-c2ccc3c(c2)O[C@@H](c2ccccc2)n2c-3c(F)c3cc(-c4cnc([C@@H]5CCCN5C(=O)[C@@H](NC(=O)OC)C(C)C)[nH]4)ccc32)[nH]1)C(C)C | 25 | 15 | 0.7 | 0.007 | 0.3 | 0.06 | 0.004 | 0.007 |  |
| COC(=O)N[C@H](C(=O)N1CCC[C@H]1c1ncc(-c2ccc3c(c2)OCn2c-3c(-c3ccccc3)c3cc(-c4cnc([C@@H]5CCCN5C(=O)[C@@H](NC(=O)OC)C(C)C)[nH]4)ccc32)[nH]1)C(C)C | 5000 | 204 | 4 | 0.09 | 3 | 0.09 | 0.01 | 0.004 |  |
| COC(=O)N[C@H](C(=O)N1CCC[C@H]1c1ncc(-c2cc(F)c3c(c2)OC(c2ccccc2)n2c-3cc3cc(-c4cnc([C@@H]5C[C@@H](F)CN5C(=O)[C@@H](NC(=O)OC)C(C)C)[nH]4)ccc32)[nH]1)C(C)C (mixture of isomers) | 4 | 32 | 2 | 0.003 | 0.3 | 0.05 | 0.01 | 0.003 |  |
| COC(=O)N[C@H](C(=O)N1C[C@H](F)C[C@H]1c1ncc(-c2cc(F)c3c(c2)OC(c2ccccc2)n2c-3cc3cc(-c4cnc([C@@H]5C[C@@H](F)CN5C(=O)[C@@H](NC(=O)OC)C(C)C)[nH]4)ccc32)[nH]1)C(C)C (mixture of isomers) | 0.08 | 72 | 9 | 0.005 | 0.8 | 0.1 | 0.2 | 0.003 | Selectivity ratio [7]: 16 |
| COC(=O)N[C@H](C(=O)N1CCC[C@H]1c1ncc(-c2ccc3c(c2)OC(c2cccc(OC)c2)n2c-3cc3cc(-c4cnc([C@@H]5CCCN5C(=O)[C@@H](NC(=O)OC)C(C)C)[nH]4)ccc32)[nH]1)C(C)C (stereo partly drawn) | 8 | 2 | 0.2 | 0.005 | 0.1 |  |  |  | half-life [16]: 4.3 h; AUC [18]: 0.51 µM·h; Cmax [20]: 100 nM |
| COC(=O)N[C@H](C(=O)N1C[C@H](F)C[C@H]1c1ncc(-c2ccc3c(c2)OC(c2ccccc2)n2c-3cc3cc(-c4cnc([C@@H]5C[C@@H](F)CN5C(=O)[C@@H](NC(=O)OC)C(C)C)[nH]4)ccc32)[nH]1)C(C)C (mixture of isomers) | 2 | 63 | 10 | 0.01 | 2 | 0.2 | 0.7 | 0.004 |  |
| COC(=O)N[C@H](C(=O)N1CCC[C@H]1c1ncc(-c2ccc3c(c2)c(F)c2n3C(c3ccccc3)Oc3cc(-c4cnc([C@@H]5C[C@@H](F)CN5C(=O)[C@@H](NC(=O)OC)C(C)C)[nH]4)ccc3-2)[nH]1)C(C)C (stereo partly drawn) | 2 | 33 | 1 | 0.002 | 0.2 | 0.04 | 0.003 | 0.001 |  |
| COC(=O)N[C@H](C(=O)N1C[C@H](F)C[C@H]1c1ncc(-c2ccc3c(c2)OC(c2ccccc2)n2c-3c(F)c3cc(-c4cnc([C@@H]5C[C@@H](F)CN5C(=O)[C@@H](NC(=O)OC)C(C)C)[nH]4)ccc32)[nH]1)C(C)C (mixture of isomers) | 2 | 58 | 7 | 0.02 | 8 | 0.3 | 0.3 | 0.005 |  |
| COC(=O)N[C@H](C(=O)N1CCC[C@H]1c1ncc(-c2ccc3c(c2)OCn2c-3cc3cc(-c4cnc([C@@H]5CCCN5C(=O)[C@@H](NC(=O)OC)C(C)C)[nH]4)c(F)cc32)[nH]1)C(C)C | 77 | 150 | 68 | 0.007 | 5 | 0.2 | 0.02 | 0.007 |  |
| COC(=O)N[C@H](C(=O)N1CCC[C@H]1c1ncc(-c2cc(F)c3c(c2)OC(c2cccc(OC)c2)n2c-3cc3cc(-c4cnc([C@@H]5CCCN5C(=O)[C@@H](NC(=O)OC)C(C)C)[nH]4)ccc32)[nH]1)C(C)C (stereo partly drawn) | 6 | 6 | 0.2 | 0.01 | 0.07 |  |  |  | clearance [1]: 10 mL/min/kg; bioavailability [4]: 12%; Cmax [8]: 240 nM; half-life [12]: 5.9 h; AUC [13]: 2.1 µM·h |
